Consider 8 compounds from ChEMBL document CHEMBL2390927, “Design, synthesis and antimicrobial evaluation of novel benzimidazole type of Fluconazole analogues and their synergistic effects with Chloromycin, Norfloxacin and Fluconazole” (2013).

Converted amounts (≈) assume the structure as drawn.

In one experiment the test system is Micrococcus luteus. Briefly: Antibacterial activity against Micrococcus luteus ATCC 4698 after 24 hrs by two-fold serial dilution method. The class given is functional. Conditions: ATCC 4698, 24 h. Summed up: (§1)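 MIC taken as the lowest concentration giving complete growth inhibition, by standard two-fold serial dilution in 96-well plates following NCCLS. Stocks in DMSO, diluted in Mueller–Hinton broth. Inoculum adjusted with sterile saline to 1 × 10⁵ CFU. DMSO with inoculum and no drug served as solvent control. Growth read visually and spectrophotometrically, in triplicate.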

Another experiment has as its system Candida. Briefly: Antifungal activity against Candida mycoderma after 24 hrs by two-fold serial dilution method. The class given is functional. Summed up: (§2)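 Spore suspension in sterile distilled water from one-day-old cultures on Sabouraud agar, final 1–5 × 10³ spore mL⁻¹. Compound stocks diluted in sterile RPMI 1640 as two-fold serial dilutions in microdilution plates. MIC is the lowest concentration completely inhibiting growth. Growth monitored visually and spectrophotometrically, in triplicate.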

The next experiment has as its system Cyberlindnera jadinii. Briefly: Antifungal activity against Candida utilis after 24 hrs by two-fold serial dilution method. Conditions: Williopsis jadinii. The format is functional. Summed up:
as §2

In another experiment the test system is Saccharomyces cerevisiae. Briefly: Antifungal activity against Saccharomyces cerevisiae after 24 hrs by two-fold serial dilution method. The format is functional. Summed up:
as §2

For the next experiment, the system named is Salmonella typhi. Briefly: Antibacterial activity against Bacillus typhi after 24 hrs by two-fold serial dilution method. The format is functional, Salmonella enterica subsp. enterica serovar Typhi. As to conditions: Salmonella enterica. A digest of the protocol: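 Two-fold serial dilution in 96-well plates following NCCLS; compounds dissolved in DMSO as stocks, then diluted in Mueller-Hinton broth; bacterial suspension adjusted with sterile saline to 1 × 10⁵ CFU; MIC taken as lowest concentration completely inhibiting growth, monitored visually and spectrophotometrically; DMSO-plus-inoculum well as solvent control; triplicate.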

The next experiment concerns Bacillus. Briefly: Antibacterial activity against Bacillus proteus ATCC 13315 after 24 hrs by two-fold serial dilution method. The format is functional. As to conditions: ATCC 13315, 24 h. A digest of the protocol: as §1
Experiment [1] concerns Staphylococcus aureus. Briefly: Antibacterial activity against methicillin-resistant Staphylococcus aureus N315 after 24 hrs by two-fold serial dilution method. The class given is functional. Conditions: N315, 24 h.
Experiment [2] has as its system Staphylococcus aureus. Briefly: Antibacterial activity against Staphylococcus aureus ATCC 6538 after 24 hrs by two-fold serial dilution method. The format is functional. Conditions: ATCC 6538, 24 h.
The subject of another experiment is Bacillus subtilis. Briefly: Antibacterial activity against Bacillus subtilis ATCC 21216 after 24 hrs by two-fold serial dilution method. The class given is functional. Conditions: ATCC 21216, 24 h. A digest of the protocol:
as §1

In a further experiment the test system is Candida albicans. Briefly: Antifungal activity against Candida albicans ATCC 76615 after 24 hrs by two-fold serial dilution method. The format is functional. Conditions: ATCC 76615, 24 h. Summed up: as §2
A further experiment relates to Aspergillus flavus. Briefly: Antifungal activity against Aspergillus flavus after 24 hrs by two-fold serial dilution method. The class given is functional. A digest of the protocol:
as §2

The subject of the next experiment is Pseudomonas aeruginosa. Briefly: Antibacterial activity against Pseudomonas aeruginosa ATCC 27853 after 24 hrs by two-fold serial dilution method. The format is functional. Conditions: ATCC 27853, 24 h. Summed up:
as §1

For the next experiment, the system named is Escherichia coli. Briefly: Antibacterial activity against Escherichia coli JM109 after 24 hrs by two-fold serial dilution method. As to conditions: JM109, 24 h. The format is functional.

The term MIC denotes the smallest concentration in the dilution series that meets the test's criterion for growth inhibition. Read a high MIC as a less susceptible organism. Turning to `Fc1ccc(CN(Cc2nc3ccccc3[nH]2)c2ccc(Cl)cc2Cl)c(F)c1`, the MIC against Micrococcus luteus was 128 µg/mL (≈ 306 µM); in the experiment on Candida, 32 µg/mL (≈ 76.5 µM); with Cyberlindnera jadinii it was 64 µg/mL (≈ 153 µM); in the experiment on Saccharomyces cerevisiae, 32 µg/mL (≈ 76.5 µM); in the experiment with Salmonella typhi, 32 µg/mL (≈ 76.5 µM); against Bacillus, 16 µg/mL (≈ 38.3 µM). Besides, the MIC against Staphylococcus aureus [1] stood at 64 µg/mL (≈ 153 µM); against Staphylococcus aureus [2] it was 64 µg/mL (≈ 153 µM); with Bacillus subtilis, 16 µg/mL (≈ 38.3 µM); against Candida albicans it was 32 µg/mL (≈ 76.5 µM); in the experiment on Aspergillus flavus, 64 µg/mL (≈ 153 µM); with Pseudomonas aeruginosa, 128 µg/mL (≈ 306 µM). Further, it took 64 µg/mL (≈ 153 µM) to inhibit growth in the experiment on Escherichia coli (MIC).
For the compound `FC(F)(F)c1cc(N(Cc2nc3ccccc3[nH]2)Cc2ccc(Cl)cc2Cl)cc(C(F)(F)F)c1`, the MIC against Micrococcus luteus was determined as 128 µg/mL (≈ 247 µM); against Candida it was 64 µg/mL (≈ 123 µM); in the experiment on Cyberlindnera jadinii, 64 µg/mL (≈ 123 µM); in the experiment with Saccharomyces cerevisiae, 32 µg/mL (≈ 61.7 µM); in the experiment on Salmonella typhi, 64 µg/mL (≈ 123 µM); against Bacillus, 32 µg/mL (≈ 61.7 µM). The MIC stood at 64 µg/mL (≈ 123 µM) in the experiment with Staphylococcus aureus [1]; 64 µg/mL (≈ 123 µM) with Staphylococcus aureus [2]; 64 µg/mL (≈ 123 µM) in the experiment on Bacillus subtilis; 64 µg/mL (≈ 123 µM) in the experiment with Candida albicans; 64 µg/mL (≈ 123 µM) in the experiment on Aspergillus flavus; 128 µg/mL (≈ 247 µM) against Pseudomonas aeruginosa. In addition, 64 µg/mL (≈ 123 µM) was the least that counted as inhibitory in the experiment with Escherichia coli (MIC).
Consider `Cc1cc(=O)oc2cc(OCCCCCCN(Cc3nc4ccccc4[nH]3)c3ccc(F)cc3)ccc12`, for which the minimum inhibitory concentration (MIC) against Micrococcus luteus was determined as 128 µg/mL (≈ 256 µM); against Candida, 32 µg/mL (≈ 64.1 µM); against Cyberlindnera jadinii, 16 µg/mL (≈ 32 µM); in the experiment on Saccharomyces cerevisiae it was 32 µg/mL (≈ 64.1 µM); against Salmonella typhi it was 64 µg/mL (≈ 128 µM); against Bacillus it was 64 µg/mL (≈ 128 µM). Also, the MIC against Staphylococcus aureus [1] amounted to 128 µg/mL (≈ 256 µM); in the experiment on Staphylococcus aureus [2], 32 µg/mL (≈ 64.1 µM); with Bacillus subtilis, 16 µg/mL (≈ 32 µM); against Candida albicans, 16 µg/mL (≈ 32 µM); in the experiment on Aspergillus flavus it was 32 µg/mL (≈ 64.1 µM); with Pseudomonas aeruginosa, 16 µg/mL (≈ 32 µM). Also, the MIC with Escherichia coli came to 128 µg/mL (≈ 256 µM).
For the compound `CC(=O)c1cc2ccc(OCc3ccc(CN(Cc4nc5ccccc5[nH]4)c4ccc(C)cc4)cc3)cc2oc1=O`, the MIC in the experiment with Micrococcus luteus is 128 µg/mL (≈ 235 µM); against Candida, 128 µg/mL (≈ 235 µM); against Cyberlindnera jadinii, 64 µg/mL (≈ 118 µM); against Saccharomyces cerevisiae, 32 µg/mL (≈ 58.9 µM); in the experiment with Salmonella typhi it was 128 µg/mL (≈ 235 µM); against Bacillus, 256 µg/mL (≈ 471 µM). Moreover, the MIC in the experiment with Staphylococcus aureus [1] came to 64 µg/mL (≈ 118 µM); with Staphylococcus aureus [2], 128 µg/mL (≈ 235 µM); against Bacillus subtilis, 64 µg/mL (≈ 118 µM); in the experiment with Candida albicans, 64 µg/mL (≈ 118 µM); against Aspergillus flavus it was 64 µg/mL (≈ 118 µM); with Pseudomonas aeruginosa it was 128 µg/mL (≈ 235 µM). In the experiment on Escherichia coli, this compound showed an MIC of 128 µg/mL (≈ 235 µM).
As to `Fc1ccccc1N(CCCCn1c2ccccc2c2ccccc21)Cc1nc2ccccc2[nH]1`, the MIC against Micrococcus luteus stood at 128 µg/mL (≈ 277 µM); against Candida it was 64 µg/mL (≈ 138 µM); against Cyberlindnera jadinii, 32 µg/mL (≈ 69.2 µM); in the experiment on Saccharomyces cerevisiae, 64 µg/mL (≈ 138 µM); in the experiment on Salmonella typhi, 128 µg/mL (≈ 277 µM); against Bacillus, 64 µg/mL (≈ 138 µM). Also, the MIC came to 128 µg/mL (≈ 277 µM) with Staphylococcus aureus [1]; 64 µg/mL (≈ 138 µM) against Staphylococcus aureus [2]; 64 µg/mL (≈ 138 µM) in the experiment with Bacillus subtilis; 32 µg/mL (≈ 69.2 µM) in the experiment with Candida albicans; 64 µg/mL (≈ 138 µM) against Aspergillus flavus; 64 µg/mL (≈ 138 µM) against Pseudomonas aeruginosa. In addition, the MIC in the experiment on Escherichia coli stood at 128 µg/mL (≈ 277 µM).
In the case of `Cc1ccc(N(Cc2cccc(Cl)c2)Cc2nc3ccccc3[nH]2)cc1`, the MIC against Micrococcus luteus came out at 128 µg/mL (≈ 354 µM); with Candida it was 32 µg/mL (≈ 88.4 µM); against Cyberlindnera jadinii, 32 µg/mL (≈ 88.4 µM); against Saccharomyces cerevisiae, 64 µg/mL (≈ 177 µM); in the experiment on Salmonella typhi it was 16 µg/mL (≈ 44.2 µM); against Bacillus, 128 µg/mL (≈ 354 µM). Also, the MIC with Staphylococcus aureus [1] was 128 µg/mL (≈ 354 µM); in the experiment with Staphylococcus aureus [2], 32 µg/mL (≈ 88.4 µM); against Bacillus subtilis, 64 µg/mL (≈ 177 µM); against Candida albicans, 32 µg/mL (≈ 88.4 µM); with Aspergillus flavus, 64 µg/mL (≈ 177 µM); with Pseudomonas aeruginosa, 32 µg/mL (≈ 88.4 µM). The same compound returned an MIC in the experiment on Escherichia coli of 32 µg/mL (≈ 88.4 µM).
Regarding `Cc1ccc(N(Cc2ccc(Cl)cc2)Cc2nc3ccccc3[nH]2)cc1`, the MIC is 128 µg/mL (≈ 354 µM) against Micrococcus luteus; 32 µg/mL (≈ 88.4 µM) with Candida; 64 µg/mL (≈ 177 µM) in the experiment with Cyberlindnera jadinii; 128 µg/mL (≈ 354 µM) in the experiment with Saccharomyces cerevisiae; 64 µg/mL (≈ 177 µM) against Salmonella typhi; 32 µg/mL (≈ 88.4 µM) against Bacillus. The MIC in the experiment with Staphylococcus aureus [1] came out at 64 µg/mL (≈ 177 µM); against Staphylococcus aureus [2], 32 µg/mL (≈ 88.4 µM); against Bacillus subtilis, 64 µg/mL (≈ 177 µM); against Candida albicans it was 64 µg/mL (≈ 177 µM); against Aspergillus flavus, 128 µg/mL (≈ 354 µM); against Pseudomonas aeruginosa, 64 µg/mL (≈ 177 µM). Also, in the experiment with Escherichia coli, the MIC was 32 µg/mL (≈ 88.4 µM).
As to `Cc1ccc(N(Cc2ccc([N+](=O)[O-])cc2)Cc2nc3ccccc3[nH]2)cc1`, the MIC was 128 µg/mL (≈ 344 µM) against Micrococcus luteus; 64 µg/mL (≈ 172 µM) in the experiment with Candida; 64 µg/mL (≈ 172 µM) against Cyberlindnera jadinii; 64 µg/mL (≈ 172 µM) with Saccharomyces cerevisiae; 64 µg/mL (≈ 172 µM) with Salmonella typhi; 64 µg/mL (≈ 172 µM) against Bacillus. The MIC against Staphylococcus aureus [1] is 256 µg/mL (≈ 687 µM); against Staphylococcus aureus [2], 32 µg/mL (≈ 85.9 µM); in the experiment on Bacillus subtilis, 64 µg/mL (≈ 172 µM); in the experiment with Candida albicans it was 128 µg/mL (≈ 344 µM); against Aspergillus flavus, 128 µg/mL (≈ 344 µM); against Pseudomonas aeruginosa, 64 µg/mL (≈ 172 µM). The compound also gave an MIC with Escherichia coli of 64 µg/mL (≈ 172 µM).
